Consider five compounds from ChEMBL document CHEMBL1156205, “Synthesis and antibacterial activity of new 9-O-arylpropenyloxime ketolides” (2010).

Holding throughout (type): functional
Assay [1] relates to Streptococcus pneumoniae. Nature of the assay: Antibacterial activity against penicillin intermediate-resistant Streptococcus pneumoniae isolate I1 by agar dilution method. In short, it runs like this: (§1)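 MIC determined by agar dilution on Mueller–Hinton agar against clinically isolated penicillin-intermediate-resistant S. pneumoniae.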
On the technique in general: Agar dilution tests growth on a series of plates holding different concentrations.

Assay [2] deals with Streptococcus pneumoniae. Nature of the assay: Antibacterial activity against penicillin intermediate-resistant Streptococcus pneumoniae isolate I2 by agar dilution method. The gist of the method: as §1
Assay [3] deals with Streptococcus pneumoniae. Nature of the assay: Antibacterial activity against penicillin intermediate-resistant Streptococcus pneumoniae isolate I3 by agar dilution method. In short, it runs like this: as §1
Assay [4] relates to Staphylococcus aureus. Nature of the assay: Antibacterial activity against methicillin-susceptible Staphylococcus aureus ATCC 29213 by agar dilution method. The gist of the method:
(§2)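 MIC determined by agar dilution on Mueller–Hinton agar against reference strains.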

In assay [5] the test system is Staphylococcus aureus. Nature of the assay: Antibacterial activity against methicillin-resistant Staphylococcus aureus 1 by agar dilution method. In short, it runs like this:
(§3)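 MIC determined by agar dilution on Mueller–Hinton agar against clinical strains of methicillin-resistant S. aureus.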

The subject of assay [6] is Staphylococcus aureus. Nature of the assay: Antibacterial activity against methicillin-resistant Staphylococcus aureus 2 by agar dilution method. In short, it runs like this: as §3
The subject of assay [7] is Staphylococcus aureus. In words: Antibacterial activity against methicillin-resistant Staphylococcus aureus 3 by agar dilution method. The gist of the method:
as §3

Assay [8] concerns Staphylococcus aureus. In words: Antibacterial activity against methicillin-susceptible Staphylococcus aureus isolate 1 by agar dilution method. The gist of the method: (§4)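 MIC determined by agar dilution on Mueller–Hinton agar against clinically isolated methicillin-susceptible S. aureus.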
Assay [9] concerns Staphylococcus aureus. In words: Antibacterial activity against methicillin-susceptible Staphylococcus aureus isolate 2 by agar dilution method. The gist of the method: as §4
The subject of assay [10] is Staphylococcus aureus. In words: Antibacterial activity against methicillin-susceptible Staphylococcus aureus isolate 3 by agar dilution method. In short, it runs like this: as §4
The subject of assay [11] is Streptococcus pneumoniae. Nature of the assay: Antibacterial activity against Streptococcus pneumoniae ATCC 49619 by agar dilution method. The conditions noted are these: ATCC49619. The gist of the method: as §2
For assay [12], the system named is Streptococcus pneumoniae. In words: Antibacterial activity against penicillin-susceptible Streptococcus pneumoniae isolate S1 by agar dilution method. The gist of the method:
(§5)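 MIC measured by agar dilution on Mueller–Hinton agar. Strains were a reference culture and clinically isolated strains. The pneumococcal isolates were penicillin-susceptible clinical isolates.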

Assay [13] relates to Streptococcus pneumoniae. Nature of the assay: Antibacterial activity against penicillin-susceptible Streptococcus pneumoniae isolate S2 by agar dilution method. In short, it runs like this:
as §5

Assay [14] has as its system Streptococcus pyogenes. Nature of the assay: Antibacterial activity against Streptococcus pyogenes ATCC 8668 by agar dilution method. The gist of the method: as §5
Assay [15] deals with Streptococcus pyogenes. Nature of the assay: Antibacterial activity against Streptococcus pyogenes isolate 1 by agar dilution method. In short, it runs like this:
as §5

In assay [16] the test system is Streptococcus pyogenes. Nature of the assay: Antibacterial activity against Streptococcus pyogenes isolate 2 by agar dilution method. In short, it runs like this: as §5
In assay [17] the test system is Streptococcus pyogenes. In words: Antibacterial activity against Streptococcus pyogenes isolate 3 by agar dilution method. In short, it runs like this: as §5

In brackets after ≈: the same amount, converted by molar mass.

As a reminder, the MIC50 is the lowest concentration that inhibits either 50% of growth or 50% of the strains tested, depending on the study. Low readings indicate higher susceptibility, high ones lower susceptibility. One may read the MIC as the lowest concentration that inhibits growth of the organism. Low values mean inhibition by little substance, high ones a need for much substance.

Consider `CC[C@H]1OC(=O)[C@H](C)[C@@H](O[C@H]2C[C@@](C)(OC)[C@@H](O)[C@H](C)O2)[C@H](C)[C@@H](O[C@@H]2O[C@H](C)C[C@H](N(C)C)[C@H]2O)[C@](C)(O)C[C@@H](C)C(=O)[C@H](C)[C@@H](O)[C@]1(C)O` [ERYTHROMYCIN], for which the MIC50 in assay [1], in [2] and in assay [3] was greater than 128 µM each time.

Turning to `CC[C@H]1OC(=O)[C@H](C)C(=O)[C@H](C)[C@@H](O[C@@H]2O[C@H](C)C[C@H](N(C)C)[C@H]2O)[C@](C)(OC)C[C@@H](C)/C(=N\OC/C=C/c2ccc3[nH]ccc3c2)[C@H](C)[C@@H](O)[C@]1(C)O`, the minimum inhibitory concentration (MIC) in assay [1] was 32 µg/mL (≈ 42.2 µM); in assay [4] it was 1 µg/mL (≈ 1.32 µM); in [5], 128 µg/mL (≈ 169 µM); in [6] it was 128 µg/mL (≈ 169 µM); in assay [7], 1 µg/mL (≈ 1.32 µM); in assay [8], 1 µg/mL (≈ 1.32 µM). In addition, the MIC in assay [9] was 1 µg/mL (≈ 1.32 µM); in [10], 1 µg/mL (≈ 1.32 µM); in assay [11] it was 0.25 µg/mL (≈ 0.33 µM); in [2], 0.25 µg/mL (≈ 0.33 µM); in assay [3], 0.25 µg/mL (≈ 0.33 µM); in assay [12], 0.06 µg/mL (≈ 0.0792 µM). For the same compound, the MIC was determined as 0.06 µg/mL (≈ 0.0792 µM) in assay [13]; 0.25 µg/mL (≈ 0.33 µM) in [14]; 0.06 µg/mL (≈ 0.0792 µM) in [15]; 0.25 µg/mL (≈ 0.33 µM) in [16]; 0.25 µg/mL (≈ 0.33 µM) in assay [17].

Regarding `CC[C@H]1OC(=O)[C@H](C)C(=O)[C@H](C)[C@@H](O[C@@H]2O[C@H](C)C[C@H](N(C)C)[C@H]2O)[C@](C)(OC)C[C@@H](C)/C(=N\OC/C=C/c2cccs2)[C@H](C)[C@@H](O)[C@]1(C)O`, the MIC worked out at 32 µg/mL (≈ 44.1 µM) in [1]; 0.5 µg/mL (≈ 0.69 µM) in assay [4]; 128 µg/mL (≈ 177 µM) in assay [5]; 128 µg/mL (≈ 177 µM) in [6]; 0.25 µg/mL (≈ 0.345 µM) in assay [7]; 0.5 µg/mL (≈ 0.69 µM) in [8]. In addition, the MIC in assay [9] amounted to 0.25 µg/mL (≈ 0.345 µM); in assay [10] it was 0.25 µg/mL (≈ 0.345 µM); in [11], 0.06 µg/mL (≈ 0.0828 µM); in assay [2], 0.125 µg/mL (≈ 0.172 µM); in assay [3] it was 0.125 µg/mL (≈ 0.172 µM); in assay [12] it was 0.06 µg/mL (≈ 0.0828 µM). The MIC in assay [13], in assay [14], in assay [15], in assay [16] and in [17] was 0.06 µg/mL (≈ 0.0828 µM) each time.

With `CC[C@H]1OC(=O)[C@H](C)C(=O)[C@H](C)[C@@H](O[C@@H]2O[C@H](C)C[C@H](N(C)C)[C@H]2O)[C@](C)(OC)C[C@@H](C)/C(=N\OC/C=C/c2cnc3ccccc3c2)[C@H](C)[C@@H](O)[C@]1(C)O`, the MIC was found to be 64 µg/mL (≈ 83.1 µM) in [1]; 0.25 µg/mL (≈ 0.325 µM) in [4]; 128 µg/mL (≈ 166 µM) in assay [5]; 128 µg/mL (≈ 166 µM) in assay [6]; 0.25 µg/mL (≈ 0.325 µM) in assay [7]; 0.25 µg/mL (≈ 0.325 µM) in assay [8]. Also, the MIC in [9] was 0.25 µg/mL (≈ 0.325 µM); in assay [10] it was 0.25 µg/mL (≈ 0.325 µM); in assay [11], 0.06 µg/mL (≈ 0.0779 µM); in [2] it was 0.06 µg/mL (≈ 0.0779 µM); in assay [3], 4 µg/mL (≈ 5.19 µM); in assay [12], 0.06 µg/mL (≈ 0.0779 µM). The MIC in [13], in assay [14], in [15], in [16] and in [17] was 0.06 µg/mL (≈ 0.0779 µM) in each case.

For the compound `CC[C@H]1OC(=O)[C@H](C)C(=O)[C@H](C)[C@@H](O[C@@H]2O[C@H](C)C[C@H](N(C)C)[C@H]2O)[C@](C)(OC)C[C@@H](C)/C(=N\OC/C=C/c2cncc3ccccc23)[C@H](C)[C@@H](O)[C@]1(C)O`, the MIC was 32 µg/mL (≈ 41.6 µM) in assay [1]; 1 µg/mL (≈ 1.3 µM) in assay [4]; 128 µg/mL (≈ 166 µM) in [5]; 128 µg/mL (≈ 166 µM) in assay [6]; 0.5 µg/mL (≈ 0.649 µM) in assay [7]; 1 µg/mL (≈ 1.3 µM) in assay [8]. Further, the MIC in assay [9] was 0.5 µg/mL (≈ 0.649 µM); in assay [10], 0.5 µg/mL (≈ 0.649 µM); in assay [11], 0.25 µg/mL (≈ 0.325 µM); in [2], 0.5 µg/mL (≈ 0.649 µM); in assay [3] it was 1 µg/mL (≈ 1.3 µM); in [12] it was 0.25 µg/mL (≈ 0.325 µM). The MIC came to 0.25 µg/mL (≈ 0.325 µM) in assay [13]; 0.25 µg/mL (≈ 0.325 µM) in assay [14]; 0.06 µg/mL (≈ 0.0779 µM) in [15]; 0.25 µg/mL (≈ 0.325 µM) in assay [16]; 0.25 µg/mL (≈ 0.325 µM) in assay [17].
